According to article PMC11682233 (Scientific Reports, 2024):

Tests used:
[1] = system: SUNE6-10B; test: Clonogenic; type: cell-based
[2] = system: NPC cells; test: Preliminary NPC cytotoxicity screening; type: cell-based; settings: MTT, 48 h
Outline: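 3,000 NPC cells per well, plated 24 h, then given fresh medium with test compound at 0.1, 1, 10 or 100 µM for 48 h; cisplatin served as positive control. MTT at 0.5 mg/mL final in RPMI for 3 h at 37 °C. Formazan dissolved in DMSO, absorbance read at 540 nm. Run in triplicate; t-test, p < 0.05 significant.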

[3] = system: non-phosphorylated β-catenin; test: Western immunoblotting of Wnt signaling proteins in SUNE5-8F cells; type: cell-based; settings: IC25 and IC50 doses, 48 h
Outline: (§1)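 Lysates spun at 12,000 × g, 10 min, 4 °C; Bradford assay. 10% SDS-PAGE, nitrocellulose transfer, 5% BSA block 1 h, primary antibody overnight at 4 °C, HRP secondary 1 h at room temperature, ECL detection. Band densities normalised to β-actin, expressed relative to untreated control.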

[4] = target: T1, FZD10 recombinant proteoliposome (Homo sapiens, UniProt Q9ULW2); test: STD-NMR; type: binding; settings: 230 nM protein, 0.3–1.5 µM ligand, D2O, 298 K
T1 sequence (Q9ULW2 21-581): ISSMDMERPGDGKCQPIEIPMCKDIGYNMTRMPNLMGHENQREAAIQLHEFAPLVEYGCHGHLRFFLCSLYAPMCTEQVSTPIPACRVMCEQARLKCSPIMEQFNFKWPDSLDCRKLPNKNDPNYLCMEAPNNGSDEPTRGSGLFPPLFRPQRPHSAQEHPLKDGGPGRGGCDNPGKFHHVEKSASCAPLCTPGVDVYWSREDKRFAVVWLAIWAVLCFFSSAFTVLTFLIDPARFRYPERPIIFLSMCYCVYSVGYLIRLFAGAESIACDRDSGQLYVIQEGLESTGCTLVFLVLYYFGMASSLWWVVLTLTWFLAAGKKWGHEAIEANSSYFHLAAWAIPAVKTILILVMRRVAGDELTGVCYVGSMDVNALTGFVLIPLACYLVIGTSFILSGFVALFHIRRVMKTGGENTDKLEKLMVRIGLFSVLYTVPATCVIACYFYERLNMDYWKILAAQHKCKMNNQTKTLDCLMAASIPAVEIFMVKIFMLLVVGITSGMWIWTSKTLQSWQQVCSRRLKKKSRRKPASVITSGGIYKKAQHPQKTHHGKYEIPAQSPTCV
Outline: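 STD-NMR at 600 MHz on a cryoprobe-equipped spectrometer, with the residual D2O peak (δH 4.70) as chemical shift reference. 1H spectral width 9600 Hz, 30° pulse angle, 2.5 s recycle delay, 8 scans.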

[5] = system: SUNE5-8F; test: Clonogenic; type: cell-based
[6] = system: phosphorylated LRP6; test: Western immunoblotting of Wnt signaling proteins in SUNE5-8F cells; type: cell-based; settings: IC25 and IC50 doses, 48 h
Outline: as §1

[7] = system: non-phosphorylated β-catenin; test: Western immunoblotting of Wnt signaling proteins in SUNE6-10B cells; type: cell-based; settings: IC50 dose, 48 h
Outline: as §1

[8] = system: phosphorylated LRP6; test: as above; type: cell-based; settings: IC50 dose, 48 h
Outline: as §1

[9] = IC25 dose (doxazosin 7 µM, nicergoline 20 µM)
[10] = IC50 dose (rilpivirine 4 µM, doxazosin 14 µM, nicergoline 40 µM)
[11] = IC25 dose (rilpivirine 2 µM, doxazosin 7 µM, nicergoline 20 µM)

SMILES: CO[C@]12C[C@@H](COC(=O)c3cncc(Br)c3)CN(C)[C@@H]1Cc1cn(C)c3cccc2c13 [Nicergoline]
- colony formation [1, 9]: suppressed the colony formation
- colony formation [1, 10]: suppressed the colony formation
- 50% inhibition cutoff at 100 µM [2]: met the 50% inhibition cutoff at 100 µM
- expression of active β-catenin (non-phosphorylated β-catenin) [3]: decreased
- STD signals (binding to FZD10) [4]: STD signals corresponding to H2 and H3
- colony formation [5, 11]: suppressed the colony formation
- colony formation [5, 10]: suppressed the colony formation
- expression of phosphorylated LRP6 [6]: decreased
- expression level of active β-catenin [7]: decreased

SMILES: COc1cc2nc(N3CCN(C(=O)C4COc5ccccc5O4)CC3)nc(N)c2cc1OC (centres unmarked) [Doxazosin]
- colony formation [1, 9]: suppressed the colony formation
- colony formation [1, 10]: suppressed the colony formation
- 50% inhibition cutoff at 100 µM [2]: met the 50% inhibition cutoff at 100 µM
- expression of active β-catenin (non-phosphorylated β-catenin) [3]: decreased
- STD signals (binding to FZD10) [4]: STD signals for H5 and H6
- colony formation [5, 11]: suppressed the colony formation
- colony formation [5, 10]: suppressed the colony formation
- expression of phosphorylated LRP6 [6]: decreased

SMILES: Cc1cc(/C=C/C#N)cc(C)c1Nc1ccnc(Nc2ccc(C#N)cc2)n1 [Rilpivirine]
- colony formation [1, 10]: reduced the colony formation ability
- 50% inhibition cutoff at 100 µM [2]: met the 50% inhibition cutoff at 100 µM
- expression of active β-catenin (non-phosphorylated β-catenin) [3]: decreased
- STD signals (binding to FZD10) [4]: STD signals from H2
- colony formation [5, 11]: no impact
- colony formation [5, 10]: reduced the colony formation ability
- expression of phosphorylated LRP6 [6]: decreased
- expression of phosphorylated LRP6 [8]: reduced
- expression level of active β-catenin [7]: decreased

SMILES: COc1cc2nc(N3CCN(C(=O)c4ccco4)CC3)nc(N)c2cc1OC [Prazosin]
- 50% inhibition cutoff at 100 µM [2]: met the 50% inhibition cutoff at 100 µM
- expression of active β-catenin (non-phosphorylated β-catenin) [3]: decreased
- STD signals (binding to FZD10) [4]: STD signals from H2, H3,4, and H5,6
- colony formation ([5]; 8 µM): inhibited colony formation
- expression of phosphorylated LRP6 [6]: decreased
- expression level of active β-catenin [7]: decreased
